The values that follow come from ChEMBL document CHEMBL2169822, “Discovery and optimization of 1,3,4-trisubstituted-pyrazolone derivatives as novel, potent, and nonsteroidal farnesoid X receptor (FXR) selective antagonists” (J Med Chem, 2012).

Experiment [1] is described as follows: Agonist activity at GST tagged human recombinant FXRalphaLBD expressed in Escherichia coli BL21 cells assessed as SRC-1 co-activator association at 40 uM after 30 mins by HTRF assay. It is filed as functional. The method, boiled down: (§1)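 HTRF coactivator recruitment: 10 nM GST-human FXRαLBD (residues 238–473, E. coli BL21(DE3)), 0.83 nM anti-GST-Eu cryptate, 100 nM biotin-SRC1 peptide, 41.75 nM SA/XL665. Buffer was 50 mM Hepes pH 7.0, 125 mM KF, 0.125% CHAPS, 0.05% dry milk. Compound alone or with CDCA, 30 min at room temperature. Signal was 1000×(668/620 nm). Primary screen at 40 μM; IC50 as mean ± SE, three experiments.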
For orientation: TR-FRET usually uses a lanthanide donor and a delayed reading to cut background.

A short description of experiment [2]: Antagonist activity at GST-tagged human recombinant FXRalphaLBD expressed in Escherichia coli BL21 cells assessed as inhibition of CDCA-induced SRC-1 co-activator association at 40 uM by HTRF assay. It is filed as functional. The method, boiled down:
as §1

A short description of experiment [3]: (§2) Antagonist activity at GST-tagged human recombinant FXRalphaLBD expressed in Escherichia coli BL21 cells assessed as inhibition of CDCA-induced SRC-1 co-activator association by HTRF assay. It is filed as functional. Summed up: as §1
In experiment [4] the test system is HEK-293T. As to the kind of experiment: Agonist activity at FXRalpha/RXRalpha expressed in HEK293T cells co-expressing GAL4 DBD after 18 hrs by luciferase based transactivation assay. Particulars: Homo sapiens. It is filed as functional, cell-based. The method, boiled down: (§3)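 FXR transactivation in HEK293T cells transiently transfected with pcDNA3.1-FXRα, pcDNA3.1-RXRα, pGL3-FXRE-Luc and pRL-SV40 Renilla vector. Medium was replaced 6 h after transfection with medium holding compound at varied concentrations, with or without 20 μM CDCA, for 18 h. Read-out was dual-luciferase. Three independent experiments.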

The subject of experiment [5] is Mus musculus. The experiment in a line: Reduction of serum triglyceride level in cholesterol-fed C57BL/6 mouse at 100 mg/kg, po after 10 days. It is filed as functional. Also on record: scale not given: the % may be the effect or the level left. The method, boiled down:
(§4)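 Male C57BL/6 mice, 8–12 weeks old, were randomized into five groups of nine. Control mice had ground chow; the other groups had chow with 2% cholesterol. Compound (50 or 100 mg/kg) or reference (100 mg/kg) was suspended in 0.5% CMC-Na and given by oral gavage; control and vehicle mice got 0.5% CMC-Na. Serum and hepatic triglyceride and total cholesterol were measured.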

Experiment [6] relates to Mus musculus. As to the kind of experiment: Reduction of hepatic cholesterol level in cholesterol-fed C57BL/6 mouse at 100 mg/kg, po after 10 days. It is filed as functional. Also noted: scale not given: the % may be the effect or the level left. The method, boiled down: as §4
The subject of another experiment is BL21. The description is as §2. It is filed as functional. The method, boiled down: as §1
In experiment [7] the test system is Mus musculus. As to the kind of experiment: Reduction of hepatic triglyceride level in cholesterol-fed C57BL/6 mouse at 100 mg/kg, po after 10 days. It is filed as functional. Also on record: scale not given: the % may be the effect or the level left. The method, boiled down: as §4
The subject of experiment [8] is HEK-293T. As to the kind of experiment: Antagonist activity at FXRalpha/RXRalpha expressed in HEK293T cells co-expressing GAL4 DBD assessed as inhibition of CDCA-induced transactivation at 50 uM after 18 hrs by luciferase reporter gene assay. Particulars: Homo sapiens. It is filed as functional, cell-based. The method, boiled down:
as §3
A general note: Reporter assays use an easily measured gene product as a stand-in for the process of interest.

Experiment [9] can be described thus: Agonist activity at GST tagged human recombinant FXRalphaLBD expressed in Escherichia coli BL21 cells assessed as SRC-1 co-activator association after 30 mins by HTRF assay. It is filed as functional. Particulars: BL21, 0.5 h. Summed up:
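Human FXRα LBD (residues 238–473) expressed as GST fusion in E. coli BL21(DE3) (IPTG 0.2 mM, 20 °C 6 h), purified on glutathione resin then Superdex 75. 10 nM GST-FXRαLBD incubated with 0.83 nM anti-GST-Eu cryptate, 100 nM biotin-SRC1 peptide and 41.75 nM SA/XL665 in 50 mM Hepes pH 7.0, 125 mM KF, 0.125% CHAPS, 0.05% dry milk, 30 min room temperature. Signal read as 1000×(668/620 nm). Primary screen at 40 μM.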

Active and inactive are the calls of the source. No cut-off for these calls is given here.

One may read the inhibition as the change of the read-out against control, counted positive when it falls. Consider `CC1=NN(c2cccc([N+](=O)[O-])c2)C(=O)/C1=C\c1ccc(C)s1`, for which the Activity in experiment [1] is given as less than 5%. For the same compound, the inhibition at 40 µM in [2] is less than 5%.

Turning to `CCOc1ccc(/C=C2\C(=O)N(c3cccc(C(F)(F)F)c3)N=C2C)cc1OC`, the Activity in experiment [1] is less than 5%. In experiment [2], the inhibition at 40 µM is less than 5%.

For the compound `CCOc1ccc(/C=C2\C(=O)N(c3cc(C(F)(F)F)cc(C(F)(F)F)c3)N=C2C)cc1OC`, the Activity in [1] is reported as less than 5%. For the same compound, in experiment [2], the inhibition at 40 µM was less than 5%.

As usually defined, the IC50 is the concentration that inhibits the measured activity by half. Regarding `CCOc1ccc(/C=C2\C(=O)N(c3cccc(C(=O)O)c3)N=C2C)cc1OC`, in [1], the Activity is on record as 9%. Moreover, the IC50 in experiment [3] worked out at 69 µM. Moreover, the inhibition at 40 µM in [2] worked out at 48.5%.

For `CCOc1ccc(/C=C2\C(=O)N(c3ccccc3F)N=C2C)cc1OC`, the Activity in experiment [1] is listed as less than 5%. The inhibition at 40 µM in experiment [2] stood at 5.5%.

Take `COc1cc(/C=C2\C(=O)N(c3cccc([N+](=O)[O-])c3)N=C2C(C)C)ccc1O`: the Activity in experiment [1] is recorded as less than 5%. For the same compound, the inhibition at 40 µM in experiment [2] was 26.4%.

Turning to `COc1cc(/C=C2\C(=O)N(c3cccc(C(=O)O)c3)N=C2C)ccc1O`, the Activity in [1] amounted to 6.4%. For the same compound, the inhibition at 40 µM in experiment [2] was less than 5%.

With `CC1=NN(c2cccc(C(=O)O)c2)C(=O)/C1=C\C=C\c1ccccc1`, in experiment [1], the Activity is on record as less than 5%. Also, in experiment [2], the inhibition at 40 µM was found to be 32.1%.

As to `CCCCCOc1ccc(/C=C2\C(=O)N(c3cccc(C(=O)O)c3)N=C2C)cc1OC`, the result with HEK-293T [4] was inactive. Also, the Activity in experiment [1] is recorded as less than 5%. In addition, the IC50 in experiment [3] worked out at 39.2 µM. In addition, the inhibition at 40 µM in experiment [2] was 55.4%.

As to `CCOc1ccc(/C=C2\C(=O)N(c3ccc([N+](=O)[O-])cc3)N=C2C)cc1OC`, in [1], the Activity came to 12.7%. In experiment [2], the inhibition at 40 µM worked out at 14.8%.

Take `CCOC(=O)c1cccc(N2N=C(C)/C(=C/c3ccc(OCC)c(OC)c3)C2=O)c1`: the Activity in experiment [1] is less than 5%. Moreover, the inhibition at 40 µM in experiment [2] came to 9.4%.

Take `COc1ccc(/C=C2\C(=O)N(c3cccc([N+](=O)[O-])c3)N=C2C)c2ccccc12`: the Activity in [1] was less than 5%. In addition, the inhibition at 40 µM in [2] came to 22.7%.

In the case of `C/C=C1\C(=O)C[C@H]2[C@@H]3CCC4=CC(=O)CC[C@]4(C)[C@H]3CC[C@]12C` [GUGGULSTERONE], the Activity is 53.7% in the experiment on Mus musculus [5], 26.3% with Mus musculus [6] and 45.1% with Mus musculus [7]. In addition, in experiment [3], the IC50 stood at 89.4 µM. Moreover, the inhibition result in the experiment with BL21 was “Dose-dependent effect”. Besides, in the experiment on HEK-293T [8], the inhibition result is “Active”.

As to `COc1cc(/C=C2\C(=O)N(c3cccc(C(=O)O)c3)N=C2C)ccc1OCc1ccccc1`, the outcome in the experiment with HEK-293T [4] was inactive. The Activity in [1] was less than 5%. The IC50 in experiment [3] is 33.8 µM. Also, in experiment [2], the inhibition at 40 µM stood at 57.5%.

On to `CCOc1ccc(/C=C2\C(=O)N(c3c(F)c(F)c(F)c(F)c3F)N=C2C)cc1OC`, for which the result in the experiment on HEK-293T [4] was inactive. Besides, the Activity in [1] was less than 5%. In addition, the IC50 in [3] came to 82.2 µM. Besides, in experiment [2], the inhibition at 40 µM turned out to be 43.6%.

For the compound `CC1=NN(c2ccc([N+](=O)[O-])cc2)C(=O)/C1=C(/C)c1ccc(Cl)cc1`, the Activity in [1] is less than 5%. In addition, in experiment [2], the inhibition at 40 µM is 16.8%.

In general, EC50 refers to the concentration needed to bring the measured effect to its halfway point. As to `C[C@H](CCC(=O)O)[C@H]1CC[C@H]2[C@@H]3[C@H](O)C[C@@H]4C[C@H](O)CC[C@]4(C)[C@H]3CC[C@]12C` [CHENODIOL], the EC50 in experiment [9] stood at 12.5 µM.

Regarding `COc1cc(/C=C2\C(=O)N(c3cccc(C(=O)O)c3)N=C2C)ccc1OC(C)C`, in experiment [1], the Activity is less than 5%. Also, in experiment [2], the inhibition at 40 µM was less than 5%.

For the compound `CC1=NN(c2ccccc2)C(=O)/C1=C\c1ccc(Br)cc1`, the result in the experiment with HEK-293T [4] was inactive. For the same compound, the Activity in [1] was less than 5%. Moreover, the IC50 in [3] was determined as 9.93 µM. The inhibition at 40 µM in experiment [2] amounted to 72.6%.

Turning to `CCOc1ccc(/C=C2\C(=O)N(c3ccc(Cl)c(Cl)c3)N=C2C)cc1OC`, the Activity in experiment [1] is on record as less than 5%. Moreover, the inhibition at 40 µM in experiment [2] is 7.3%.

With `CCOc1ccc(/C=C2\C(=O)N(c3ccc(C(F)(F)F)cc3)N=C2C)cc1OC`, in experiment [1], the Activity is reported as less than 5%. In addition, the inhibition at 40 µM in experiment [2] is 9.5%.

Take `CC1=NN(c2ccccc2)C(=O)/C1=C\c1ccccc1`: the Activity in [1] is reported as less than 5%. Also, in experiment [2], the inhibition at 40 µM stood at 23.1%.

For `CCOc1ccc(/C=C2\C(=O)N(c3cc(Cl)cc(Cl)c3)N=C2C)cc1OC`, in experiment [1], the Activity is given as less than 5%. Moreover, in experiment [2], the inhibition at 40 µM was less than 5%.

With `CC1=NN(c2cccc(C(=O)O)c2)C(=O)/C1=C\c1ccc(O)c(O)c1`, the Activity in [1] is recorded as less than 5%. Besides, the inhibition at 40 µM in experiment [2] was 17.4%.

As to `CCOc1ccc(/C=C2\C(=O)N(c3ccc(C(C)C)cc3)N=C2C)cc1OC`, the Activity in [1] was less than 5%. Moreover, in experiment [2], the inhibition at 40 µM is 7.7%.

For the compound `COc1cc(/C=C2\C(=O)N(c3cccc(C(=O)OC(C)C)c3)N=C2C)ccc1O`, the Activity in experiment [1] is on record as less than 5%. In addition, the inhibition at 40 µM in [2] was 29.9%.

For `CCOc1ccc(/C=C2\C(=O)N(c3cccc([N+](=O)[O-])c3)N=C2C)cc1OC`, the Activity in experiment [1] was determined as 29.2%. Further, the inhibition at 40 µM in experiment [2] is less than 5%.
